ChEMBL document CHEMBL2434856, “Synthesis and in vitro and in vivo evaluation of antimalarial polyamines” (Eur J Med Chem, 2013)
The source made the active and inactive calls. No cut-off for these calls is given here.

How the values were obtained:
[1] = Selectivity index, ratio of IC50 for rat L6 cells to IC50 for erythrocytic stage of chloroquine and pyrimethamine-resistant Plasmodium falciparum K1; format: toxicity, cell-based; conditions: read-out: Ratio IC50
In short: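 Selectivity index calculated as the IC50 against rat L6 skeletal myoblasts divided by the IC50 against the erythrocytic stage of P. falciparum K1, both in µM. Chloroquine served as the positive control in the parasite assay. IC50 values are means of duplicate assays.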

[2] = test system: Plasmodium falciparum; assay: Antimalarial activity against erythrocytic stage of chloroquine and pyrimethamine-resistant Plasmodium falciparum K1; format: functional, organism-based
In short: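 P. falciparum K1 (chloroquine- and pyrimethamine-resistant), erythrocytic stage, growth inhibition read as IC50 in µM. Chloroquine served as the positive control. Values are means of duplicate assays.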

[3] = test system: L6; assay: Cytotoxicity against rat L6 cells; format: cell-based
In short: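 Rat skeletal myoblast L6 cell line, tested alongside the P. falciparum K1 assay so that a selectivity index (IC50 L6 / IC50 Pf) could be derived. Read-out is IC50 in µM, reported as the mean of duplicate assays.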

[4] = test system: Mus musculus; assay: Acute toxicity in NMRI mouse infected with GFP-transfected Plasmodium berghei ANKA at 150 mg/kg, ip; format: organism-based; design: dose 150 mg/kg, route intraperitoneal; conditions: in vivo
[5] = test system: Plasmodium berghei; assay: Antimalarial activity against GFP-transfected Plasmodium berghei ANKA infected in NMRI mouse assessed as reduction of parasitaemia at 50 mg/kg, ip qd for 4 days
[6] = test system: Plasmodium berghei; assay: Antimalarial activity against GFP-transfected Plasmodium berghei ANKA infected in NMRI mouse assessed as increase of mean survival time at 50 mg/kg, ip qd for 4 days
[7] = test system: Plasmodium berghei; assay: Antimalarial activity against GFP-transfected Plasmodium berghei ANKA infected in NMRI mouse assessed as reduction of parasitaemia at 30 mg/kg, ip qd for 4 days; design: scale not given: the % may be the effect or the level left; conditions: route intraperitoneal
[8] = test system: Plasmodium berghei; assay: Antimalarial activity against GFP-transfected Plasmodium berghei ANKA infected in NMRI mouse assessed as increase of mean survival time at 30 mg/kg, ip qd for 4 days
[9] = test system: Mus musculus; assay: Acute toxicity in NMRI mouse infected with GFP-transfected Plasmodium berghei ANKA at 100 mg/kg, ip; format: organism-based; design: dose 100 mg/kg, route intraperitoneal; conditions: in vivo
[10] = test system: Plasmodium berghei; assay: Antimalarial activity against GFP-transfected Plasmodium berghei ANKA infected in NMRI mouse assessed as reduction of parasitaemia at 20 mg/kg, ip qd for 4 days
[11] = test system: Plasmodium berghei; assay: Antimalarial activity against GFP-transfected Plasmodium berghei ANKA infected in NMRI mouse assessed as increase of mean survival time at 20 mg/kg, ip qd for 4 days

Structure (SMILES)	selectivity ratio [1]	IC50 [2]	IC50 [3]	further results
COc1ccc(CCC(=O)NCCCN(CCCCCCCCCCCCN(CCCNC(=O)CCc2ccc(OC)c(OC)c2)C(=O)OC(C)(C)C)C(=O)OC(C)(C)C)cc1OC	38	0.066 µM	2.5 µM	–
COc1ccc(OC)c(C(=O)NCCCN(CCCCCCCCCCCCN(CCCNC(=O)c2cc(OC)ccc2OC)C(=O)OC(C)(C)C)C(=O)OC(C)(C)C)c1	10	0.18 µM	1.8 µM	–
CC(C)(C)OC(=O)N(CCCCCCCCCCCCN(CCCNC(=O)Cc1ccccc1O)C(=O)OC(C)(C)C)CCCNC(=O)Cc1ccccc1O	59	0.17 µM	10 µM	–
COc1ccccc1CC(=O)NCCCNCCCCCCCCCCCCNCCCNC(=O)Cc1ccccc1OC	269	0.078 µM	21 µM	–
O=C(CCc1ccccc1O)NCCCNCCCCNCCCNC(=O)CCc1ccccc1O	5700	0.015 µM	86 µM	Activity [4]: Non-toxic; Activity [5]: inactive; Activity [6]: inactive
COc1ccc(CC(=O)NCCCNCCCCCCCCCCCCNCCCNC(=O)Cc2ccc(OC)cc2)cc1	95	0.2 µM	19 µM	–
CC(C)(C)OC(=O)N(CCCCCCCCCCCCN(CCCNC(=O)CCc1ccccc1O)C(=O)OC(C)(C)C)CCCNC(=O)CCc1ccccc1O	28	0.13 µM	3.6 µM	–
O=C(Cc1ccccc1O)NCCCNCCCCNCCCNC(=O)Cc1ccccc1O	–	–	–	Activity [4]: Toxic; Activity [7]: 27.9%; Activity [8]: inactive
COc1ccc(OC)c(C(=O)NCCCNCCCCCCCCCCCCNCCCNC(=O)c2cc(OC)ccc2OC)c1	5.6	0.39 µM	2.2 µM	–
O=C(Cc1ccccc1O)NCCCNCCCCCCCCNCCCNC(=O)Cc1ccccc1O	42300	0.0013 µM	55 µM	–
COc1ccc(CC(=O)NCCCN(CCCCCCCCCCCCN(CCCNC(=O)Cc2ccc(OC)cc2)C(=O)OC(C)(C)C)C(=O)OC(C)(C)C)cc1	22	0.21 µM	4.7 µM	–
O=C(CCc1ccccc1)NCCCNCCCCCCCCCCCCNCCCNC(=O)CCc1ccccc1	95	0.073 µM	6.9 µM	–
CC(C)(C)OC(=O)N(CCCCCCCCN(CCCNC(=O)Cc1ccccc1)C(=O)OC(C)(C)C)CCCNC(=O)Cc1ccccc1	18	0.47 µM	8.6 µM	–
CC(C)(C)OC(=O)N(CCCCCCCCCCCCN(CCCNC(=O)CCc1ccccc1)C(=O)OC(C)(C)C)CCCNC(=O)CCc1ccccc1	17	0.24 µM	4 µM	–
O=C(Cc1ccccc1)NCCCNCCCCCCCCNCCCNC(=O)Cc1ccccc1	4930	0.015 µM	74 µM	Activity [9]: Toxic; Activity [10]: inactive; Activity [11]: inactive
COc1ccc(OC)c(CC(=O)NCCCN(CCCCCCCCCCCCN(CCCNC(=O)Cc2cc(OC)ccc2OC)C(=O)OC(C)(C)C)C(=O)OC(C)(C)C)c1	14	0.16 µM	2.2 µM	–
COc1ccc(OC)c(CCC(=O)NCCCN(CCCCCCCCCCCCN(CCCNC(=O)CCc2cc(OC)ccc2OC)C(=O)OC(C)(C)C)C(=O)OC(C)(C)C)c1	13	0.18 µM	2.3 µM	–
COc1ccc(OC)c(CCC(=O)NCCCNCCCCCCCCCCCCNCCCNC(=O)CCc2cc(OC)ccc2OC)c1	59	0.11 µM	6.5 µM	–
CC(C)(C)OC(=O)N(CCCCCCCCCCCCN(CCCNC(=O)c1ccccc1)C(=O)OC(C)(C)C)CCCNC(=O)c1ccccc1	52	0.16 µM	8.3 µM	–

Structure (SMILES)	selectivity ratio [1]	IC50 [2]	IC50 [3]	further results
CC(C)(C)OC(=O)N(CCCCCCCCCCCCN(CCCNC(=O)Cc1ccccc1)C(=O)OC(C)(C)C)CCCNC(=O)Cc1ccccc1	32	0.26 µM	8.2 µM	–
O=C(Cc1ccccc1)NCCCNCCCCCCCCCCCCNCCCNC(=O)Cc1ccccc1	138	0.16 µM	22 µM	–
O=C(NCCCNCCCCCCCCCCCCNCCCNC(=O)c1ccccc1O)c1ccccc1O	6.6	0.38 µM	2.5 µM	–
CC(C)(C)OC(=O)N(CCCCCCCCCCCCN(CCCNC(=O)c1ccccc1O)C(=O)OC(C)(C)C)CCCNC(=O)c1ccccc1O	186	0.5 µM	93 µM	–
CC(C)(C)OC(=O)N(CCCCCCCCN(CCCNC(=O)Cc1ccccc1O)C(=O)OC(C)(C)C)CCCNC(=O)Cc1ccccc1O	22	0.73 µM	16 µM	–
COc1ccc(CCC(=O)NCCCNCCCCCCCCCCCCNCCCNC(=O)CCc2ccc(OC)c(OC)c2)cc1OC	803	0.071 µM	57 µM	–
O=C(CCc1ccccc1O)NCCCNCCCCCCCCCCCCNCCCNC(=O)CCc1ccccc1O	6530	0.0095 µM	62 µM	–
O=C(NCCCNCCCCNCCCNC(=O)c1ccccc1)c1ccccc1	200	0.45 µM	89 µM	–
O=C(Cc1ccccc1O)NCCCNCCCCCCCCCCCCNCCCNC(=O)Cc1ccccc1O	4880	0.0086 µM	42 µM	–
COc1ccc(OC)c(CCC(=O)NCCCNCCCCNCCCNC(=O)CCc2cc(OC)ccc2OC)c1	16200	0.0061 µM	99 µM	–
COc1ccccc1CC(=O)NCCCN(CCCCCCCCCCCCN(CCCNC(=O)Cc1ccccc1OC)C(=O)OC(C)(C)C)C(=O)OC(C)(C)C	5.9	0.46 µM	2.7 µM	–
COc1ccc(OC)c(CC(=O)NCCCN(CCCCCCCCN(CCCNC(=O)Cc2cc(OC)ccc2OC)C(=O)OC(C)(C)C)C(=O)OC(C)(C)C)c1	40	0.048 µM	1.9 µM	–
COc1ccc(CCC(=O)NCCCNCCCCNCCCNC(=O)CCc2ccc(OC)c(OC)c2)cc1OC	160	0.46 µM	73 µM	–
O=C(NCCCNCCCCNCCCNC(=O)c1ccccc1O)c1ccccc1O	44	1.9 µM	83 µM	–
COc1ccc(OC)c(C(=O)NCCCNCCCCNCCCNC(=O)c2cc(OC)ccc2OC)c1	81	0.93 µM	75 µM	–
COc1ccc(OC)c(CC(=O)NCCCNCCCCCCCCNCCCNC(=O)Cc2cc(OC)ccc2OC)c1	5080	0.012 µM	61 µM	–
O=C(CCc1ccccc1)NCCCNCCCCNCCCNC(=O)CCc1ccccc1	910	0.1 µM	91 µM	–
COc1ccc(OC)c(CC(=O)NCCCNCCCCCCCCCCCCNCCCNC(=O)Cc2cc(OC)ccc2OC)c1	121	0.19 µM	23 µM	–
O=C(NCCCNCCCCCCCCCCCCNCCCNC(=O)c1ccccc1)c1ccccc1	43	0.16 µM	6.9 µM	–
